Active and inactive are the calls of the source. The rule behind the calls is not given here.
Key:
Nrf2 (Mus musculus) [1] = test: Activation of Nrf2 in mouse Hepa1c1c7 cells assessed as increase in NQO1 activity at 0.625 uM using menadione as substrate incubated for 20 mins followed by substrate addition and measured after 30 mins by spectrophotometry relative to control; settings: filed as activator, time 50.0 min
[2] = Toxicity in non-irradiated Swiss albino mouse assessed as increase in NQO1 level at 50 mg/kg, ip administered for 5 days by ELISA; type: organism-based; settings: in vivo, 120 h, time 5 day
Summary of the method: (§1)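 Non-irradiated mice were dosed 50 mg/kg/day i.p. (vehicle 10% DMSO) for 5 days and compared with vehicle controls. On day 3, five mice per group were anesthetized with urethane. Liver homogenates (ice-cold 0.1 M PBS pH 7.4, stored −80 °C) were assayed for Nrf2 and NQO1 by ELISA, for MDA as lipid peroxide marker, and for ROS. Data are mean ± S.E., n = 5, ANOVA with Bonferroni.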

[3] = Toxicity in non-irradiated Swiss albino mouse assessed as decrease in Nrf2 level at 50 mg/kg, ip administered for 5 days by ELISA; type: organism-based; settings: in vivo, 120 h, time 5 day
Summary of the method: as §1

Mus musculus [4] = test: Antioxidant activity against radiation-induced Swiss albino mouse assessed as increase in Nrf2 level in liver at 50 mg/kg, ip administered for 5 days and irradiated with gamma radiation after 1 hr of compound administration by ELISA relative to control; type: functional; settings: time 5 day
Summary of the method: (§2)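 Mice received 50 mg/kg/day i.p. in 10% DMSO for 5 days, plus whole-body 7 Gy 137Cs gamma (0.655 rad/s) 1 h after the last dose. On day 3, five mice per group were anesthetized with urethane. Livers were homogenized in ice-cold 0.1 M PBS pH 7.4. Nrf2 and NQO1 were measured by ELISA, lipid peroxidation as MDA, plus ROS generation. Data are mean ± S.E., one-way ANOVA with Bonferroni.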

Mus musculus [5] = test: Effect on hematopoiesis in gamma-irradiated Swiss albino mouse assessed as increase in radiation-reduced RBC count at 50 mg/kg, ip administered for 5 days and irradiated with gamma radiation after 1 hr of compound administration by automated micro-analyzer; type: functional, organism-based; settings: time 5.0 day
Summary of the method: (§3)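 Dosing was i.p. 50 mg/kg/day in 10% DMSO for 5 days, followed 1 h after the final injection by 7 Gy whole-body 137Cs gamma irradiation. Complete blood count with platelets (RBC, HGB, PLT, WBC) was done on an automated analyzer 3 days after irradiation. Data are mean ± S.E.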

Mus musculus [6] = test: Antioxidant activity against radiation-induced Swiss albino mouse assessed as decrease in MDA level in liver at 50 mg/kg, ip administered for 5 days and irradiated with gamma radiation after 1 hr of compound administration by ELISA relative to control; type: functional; parameters: scale not given: the % may be the effect or the level left; settings: time 5 day
Summary of the method: as §2

Nrf2 (Mus musculus) [7] = test: Activation of Nrf2 in mouse Hepa1c1c7 cells assessed as increase in NQO1 activity at 2.5 uM using menadione as substrate incubated for 20 mins followed by substrate addition and measured after 30 mins by spectrophotometry relative to control; settings: filed as activator, time 50.0 min
[8] = Toxicity in Swiss albino mouse assessed as effect on body weight at 50 mg/kg, ip administered for 5 days and observed for 30 days; type: organism-based; settings: in vivo, 720 h, time 30 day
Summary of the method: (§4)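 Albino mice received the compound at 50 mg/kg/day i.p. daily for 5 days, with 10% DMSO i.p. daily as vehicle control; 80 mice were randomised into four groups. Body weight was recorded weekly and survival was checked daily over 30 days. Mice were housed at 25 ± 5 °C, 60 ± 5% humidity and 12 h light/dark, with food and water ad libitum.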

[9] = Toxicity in non-irradiated Swiss albino mouse assessed as effect on MDA level at 50 mg/kg, ip administered for 5 days by ELISA; type: organism-based; settings: in vivo, 120 h, time 5 day
Summary of the method: as §1

Nrf2 (Mus musculus) [10] = test: Activation of Nrf2 in mouse Hepa1c1c7 cells assessed as increase in NQO1 activity at 20 uM using menadione as substrate incubated for 20 mins followed by substrate addition and measured after 30 mins by spectrophotometry relative to control; settings: filed as activator, time 50.0 min
Mus musculus [11] = test: Antioxidant activity against radiation-induced Swiss albino mouse assessed as decrease in NQO1 level in liver at 50 mg/kg, ip administered for 5 days and irradiated with gamma radiation after 1 hr of compound administration by ELISA relative to control; type: functional; parameters: scale not given: the % may be the effect or the level left; settings: time 5 day
Summary of the method: as §2

[12] = Toxicity in Swiss albino mouse assessed as effect on liver weight at 50 mg/kg, ip administered for 5 days and observed for 5 days; type: organism-based; settings: in vivo, 120 h, time 5 day
Mus musculus [13] = test: Effect on hematopoiesis in gamma-irradiated Swiss albino mouse assessed as increase in radiation-reduced PLT count at 50 mg/kg, ip administered for 5 days and irradiated with gamma radiation after 1 hr of compound administration by automated micro-analyzer; type: functional, organism-based; settings: time 5.0 day
Summary of the method: as §3

[14] = Toxicity in non-irradiated Swiss albino mouse assessed as increase in ROS level at 50 mg/kg, ip administered for 5 days by ELISA; type: organism-based; settings: in vivo, 120 h, time 5 day
Summary of the method: as §1

Nrf2 (Mus musculus) [15] = test: Activation of Nrf2 in mouse Hepa1c1c7 cells assessed as increase in NQO1 activity at 0.313 uM using menadione as substrate incubated for 20 mins followed by substrate addition and measured after 30 mins by spectrophotometry relative to control; settings: filed as activator, time 50.0 min
Nrf2 (Mus musculus) [16] = test: Activation of Nrf2 in mouse Hepa1c1c7 cells assessed as increase in NQO1 activity using menadione as substrate incubated for 20 mins followed by substrate addition and measured after 30 mins by spectrophotometry; settings: filed as activator, time 50.0 min
[17] = target: Nuclear factor erythroid 2-related factor 2 (Mus musculus) (UniProt Q60795); test: Activation of Nrf2 in mouse Hepa1c1c7 cells assessed as increase in NQO1 activity at 40 uM using menadione as substrate incubated for 20 mins followed by substrate addition and measured after 30 mins by spectrophotometry relative to control; settings: filed as activator, time 50.0 min
Nuclear factor erythroid 2-related factor 2 (Mus musculus), sequence (Q60795 whole entry, looked up): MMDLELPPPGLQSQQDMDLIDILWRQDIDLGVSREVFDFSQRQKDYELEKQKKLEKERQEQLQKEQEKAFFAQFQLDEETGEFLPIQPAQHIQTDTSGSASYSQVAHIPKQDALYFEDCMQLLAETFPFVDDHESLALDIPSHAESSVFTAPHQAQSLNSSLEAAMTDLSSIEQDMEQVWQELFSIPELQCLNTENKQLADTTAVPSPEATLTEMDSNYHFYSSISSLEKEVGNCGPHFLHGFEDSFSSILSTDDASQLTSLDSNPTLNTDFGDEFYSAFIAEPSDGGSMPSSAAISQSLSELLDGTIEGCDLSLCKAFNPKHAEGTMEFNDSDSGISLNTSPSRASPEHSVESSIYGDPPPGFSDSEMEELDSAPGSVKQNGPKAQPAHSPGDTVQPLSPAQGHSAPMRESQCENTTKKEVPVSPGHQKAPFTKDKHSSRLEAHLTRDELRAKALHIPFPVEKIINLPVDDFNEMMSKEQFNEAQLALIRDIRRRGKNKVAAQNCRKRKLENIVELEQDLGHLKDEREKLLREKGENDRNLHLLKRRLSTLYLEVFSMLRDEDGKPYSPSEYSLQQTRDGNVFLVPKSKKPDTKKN

Nrf2 (Mus musculus) [18] = test: Activation of Nrf2 in mouse Hepa1c1c7 cells assessed as increase in NQO1 activity at 5 uM using menadione as substrate incubated for 20 mins followed by substrate addition and measured after 30 mins by spectrophotometry relative to control; settings: filed as activator, time 50.0 min
Mus musculus [19] = test: Effect on hematopoiesis in gamma-irradiated Swiss albino mouse assessed as increase in radiation-reduced HGB count at 50 mg/kg, ip administered for 5 days and irradiated with gamma radiation after 1 hr of compound administration by automated micro-analyzer; type: functional, organism-based; settings: time 5.0 day
Summary of the method: as §3

Nrf2 (Mus musculus) [20] = test: Activation of Nrf2 in mouse Hepa1c1c7 cells assessed as increase in NQO1 activity at 10 uM using menadione as substrate incubated for 20 mins followed by substrate addition and measured after 30 mins by spectrophotometry relative to control; settings: filed as activator, time 50.0 min
[21] = Toxicity in ip dosed Swiss albino mouse; type: organism-based; settings: in vivo
Mus musculus [22] = test: Antioxidant activity against radiation-induced Swiss albino mouse assessed as decrease in ROS level in liver at 50 mg/kg, ip administered for 5 days and irradiated with gamma radiation after 1 hr of compound administration by ELISA relative to control; type: functional; parameters: scale not given: the % may be the effect or the level left; settings: time 5 day
Summary of the method: as §2

[23] = Toxicity in Swiss albino mouse assessed as survival rate at 50 mg/kg, ip administered for 5 days and observed for 30 days; type: organism-based; settings: in vivo, 720 h, time 30 day
Summary of the method: as §4

Nrf2 (Mus musculus) [24] = test: Activation of Nrf2 in mouse Hepa1c1c7 cells assessed as increase in NQO1 activity at 1.25 uM using menadione as substrate incubated for 20 mins followed by substrate addition and measured after 30 mins by spectrophotometry relative to control; settings: filed as activator, time 50.0 min

COc1cc(NC(=O)CSc2nc3c(I)cc(I)cc3c(=O)n2-c2ccc(S(N)(=O)=O)cc2)cc(OC)c1OC
T/C (Nrf2 (Mus musculus) [1]): 1.08 | Activity [2]: Non-Toxic | Activity [3]: Non-Toxic | Activity (Mus musculus [4]): 19% | Activity (Mus musculus [5]): Active | Activity (Mus musculus [6]): 28% | T/C (Nrf2 (Mus musculus) [7]): 1.16 | Activity [8]: Non-Toxic | Activity [9]: Non-Toxic | T/C (Nrf2 (Mus musculus) [10]): 1.98 | Activity (Mus musculus [11]): 30% | Activity [12]: Non-Toxic | Activity (Mus musculus [13]): Active | Activity [14]: Non-Toxic | T/C (Nrf2 (Mus musculus) [15]): 1.02 | Activity (Nrf2 (Mus musculus) [16]): Dose-dependent effect | CD (Nrf2 (Mus musculus) [16]): 20 µM | T/C [17]: 2.42 | T/C (Nrf2 (Mus musculus) [18]): 1.24 | Activity (Mus musculus [19]): Active | T/C (Nrf2 (Mus musculus) [20]): 1.43 | LD50 [21]: 500 mg/kg | Activity (Mus musculus [22]): 23% | Activity [23]: Non-Toxic | T/C (Nrf2 (Mus musculus) [24]): 1.1
